Test results: ChEMBL document CHEMBL1156859, “Novel bis-2,2,6,6-tetramethylpiperidine (bis-TMP) and bis-mecamylamine antagonists at neuronal nicotinic receptors mediating nicotine-evoked dopamine release” (Bioorg Med Chem Lett, 2010)

What was measured:
Format in all cases: functional
[1] = Antagonist activity at nicotinic acetylcholine receptor in rat striatal slices assessed as inhibition of S-(-)-nicotine-induced [3H]dopamine release at 100 nM relative to control
In short: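 Probe assay on superfused rat striatal slices: 100 nM analog against 10 μM S-(−)-nicotine-evoked [3H]DA release. Inhibition is expressed as a percentage of the nicotine response without analog, i.e. the fractional release evoked under control conditions. Each value comes from at least 3 independent experiments, each in duplicate (n = 3 rats/analog).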

[2] = Antagonist activity at nicotinic acetylcholine receptor in rat striatal slices assessed as inhibition of S-(-)-nicotine-induced [3H]dopamine release
In short: (§1)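 Superfused rat striatal slices were stimulated with 10 μM S-(−)-nicotine, with analog present across 1 nM to 10 μM. Evoked [3H]DA overflow was expressed as a percent of tissue [3H] content and compared with nicotine alone. IC50 and Imax came from iterative nonlinear least-squares curve fitting, using 4-6 independent experiments.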

[3] = Antagonist activity at nicotinic acetylcholine receptor in rat striatal slices assessed as inhibition of S-(-)-nicotine-induced [3H]dopamine release relative to control; in short: as §1

Row | Compound | inhibition at 0.1 µM [1] [%] | IC50 [2] [µM] | Imax [3] [%]
1 | CC1(C)CCCC(C)(C)N1CCCCCCCCCCCN1C(C)(C)CCCC1(C)C | 22 |  | 
2 | CC1(C)CCCC(C)(C)N1CCCCCCCCCCCCN1C(C)(C)CCCC1(C)C | 36 |  | 
3 | Cc1ccc[n+](CCCC#Cc2cc(C#CCCC[n+]3cccc(C)c3)cc(C#CCCC[n+]3cccc(C)c3)c2)c1.[Br-].[Br-].[Br-] | 40 | 0.0002 | 67
4 | Cc1ccc[n+](CCCCCCCCCCCC[n+]2cccc(C)c2)c1.[Br-].[Br-] |  | 0.002 | 78
5 | CN(CCCC#Cc1cc(C#CCCCN(C)[C@@]2(C)[C@@H]3CC[C@@H](C3)C2(C)C)cc(C#CCCCN(C)[C@@]2(C)[C@@H]3CC[C@@H](C3)C2(C)C)c1)[C@@]1(C)[C@@H]2CC[C@@H](C2)C1(C)C | 73 | 0.107 | 62
6 | CN(CCCCCCCCCCCN(C)[C@@]1(C)[C@@H]2CC[C@@H](C2)C1(C)C)[C@@]1(C)[C@@H]2CC[C@@H](C2)C1(C)C | 35 | 0.319 | 90
7 | CC1(C)CCCC(C)(C)N1CCCCCCCCCCN1C(C)(C)CCCC1(C)C | 5 |  | 
8 | CC1(C)CCCC(C)(C)N1CCCCCCCCCCCCCN1C(C)(C)CCCC1(C)C | 56 | 0.0022 | 87
9 | CN(CCCCCCCCCCCCCN(C)[C@@]1(C)[C@@H]2CC[C@@H](C2)C1(C)C)[C@@]1(C)[C@@H]2CC[C@@H](C2)C1(C)C | 52 | 0.046 | 83
10 | CC1(C)CCCC(C)(C)N1CCCCCCCCN1C(C)(C)CCCC1(C)C | 18 |  | 
